# Test results published in paper PMC3435882 (Molecular imaging and biology : MIB : the official …, 2009).
# Bridge positions count the residues as written; N and C are the ends. Square brackets hold non-standard residues; d marks the D form. Peptide text beside a SMILES is read from it. Cy5.5 = cyanine dye Cy5.5, conjugated as the NHS ester; βAla = NCCC(=O)O
# Legend:
# [1] = target: T1, MMP-2 (Homo sapiens, UniProt P08253); assay: In vitro MMP-2 inhibition assay; format: biochemical; settings: MMP-2 Inhibition IC50, APMA-activated MMP-2, 1 hr preincubation at 37°C
# T1 sequence (P08253 110-660): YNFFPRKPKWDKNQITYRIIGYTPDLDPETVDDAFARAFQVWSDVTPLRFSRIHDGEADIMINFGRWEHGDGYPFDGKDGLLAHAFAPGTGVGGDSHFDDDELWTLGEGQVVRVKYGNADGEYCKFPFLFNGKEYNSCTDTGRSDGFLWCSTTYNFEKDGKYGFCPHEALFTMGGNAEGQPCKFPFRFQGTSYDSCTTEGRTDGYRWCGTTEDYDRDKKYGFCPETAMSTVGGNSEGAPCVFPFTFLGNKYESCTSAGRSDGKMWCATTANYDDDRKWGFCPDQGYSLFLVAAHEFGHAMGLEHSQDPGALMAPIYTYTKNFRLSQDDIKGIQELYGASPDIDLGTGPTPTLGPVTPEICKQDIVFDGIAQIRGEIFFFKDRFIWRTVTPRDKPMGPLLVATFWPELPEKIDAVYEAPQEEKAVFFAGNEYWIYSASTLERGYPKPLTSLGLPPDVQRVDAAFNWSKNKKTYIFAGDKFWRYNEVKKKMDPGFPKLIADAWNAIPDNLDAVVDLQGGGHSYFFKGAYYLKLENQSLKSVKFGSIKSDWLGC
# Summary of the method: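 Commercial MMP-2 was activated with APMA. Test compound was preincubated with activated enzyme (40 ng/200 μl) for 1 hr at 37°C, then biotinylated gelatinase substrate was added for 1 hr. The mixture was moved to a biotin-binding plate (30 min, 37°C) and washed. Streptavidin-enzyme conjugate and chromogenic substrate followed, and OD at 450 nm gave relative gelatinase activity.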
# [2] = Stability study in serum-containing culture medium; format: in vitro ADME; settings: DMEM/F-12 with 10% fetal bovine serum, 25°C, over 3 hr, HPLC
# Summary of the method: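 Peptides were incubated at 25°C in DMEM/F-12 containing 10% FBS. Aliquots taken at intervals were analysed by reverse-phase C-18 HPLC using an acetonitrile/water gradient with 0.1% TFA and UV detection at 230 nm. Intact-peptide peak area was expressed as a percentage of the 0-min area.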
# [3] = tested on: PC-3 tumors; format: in vivo, mice; settings: for tumor uptake in intratibial PC-3 tumors: 48 hr after intravenous injection, 15 nmol/mouse
# [4] = tested on: gelatinase activity in U87 cell lysates; assay: Gelatin zymography; format: biochemical, human; settings: U87 cell lysate, doxycycline 100 μM in incubation buffer
# Summary of the method: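 U87 cells were lysed in 1% Triton X-100, 50 mM Tris-HCl pH 7.6, 200 mM NaCl, 10 mM CaCl₂, then spun 10 min at 9700 × g. Supernatant was diluted 1:4 in SDS sample buffer, loaded at equal protein and run on 10% gels containing 1 mg/ml gelatin. Gels were washed 4 hr in Triton/CaCl₂ buffer and developed overnight at 37°C (pH 7.6), with doxycycline added, then Coomassie-stained.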
# [5] = tested on: U87 cells; assay: Fluorescence microscopy, probe uptake in U87 cells; format: cell-based, human; settings: for uptake/binding in U87 cells: 10 μM, 37°C, 5 min
# Summary of the method: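 U87 cells grown in DMEM/F-12 with 10% FBS were seeded on cover slips overnight. For blocking, cells were pretreated with doxycycline (5, 25, 100 μM) or unlabelled peptide, then given 10 μM Cy5.5-labelled test compound; uptake samples received the probe alone (10 μM, 37°C, 5 min). After two PBS washes, cells were fixed and stained with 1 μM Sytox Green in 95% ethanol (15 min). Fluorescence microscopy was at ×60.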
# [6] = tested on: U87 cells; assay: Confocal microscopy of U87 cells; format: cell-based, human; settings: 5 min
# Summary of the method: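 U87 cells (1 × 10⁵) on cover slips in 24-well plates were exposed to 10 μM Cy5.5-labelled test compound or free Cy5.5. They were held 5 min at 4°C or 37°C in the dark, then washed twice with PBS. Nuclei were stained with 1 μM Sytox Green. After two more PBS washes, slides were mounted for confocal imaging at emission 693 nm (Cy5.5) and 488 nm (Sytox Green).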
# [7] = target: T1, MMP-2; assay: In vitro β-casein degradation assay; format: biochemical; settings: 0, 10, 50, 200 μM; SDS-PAGE
# [8] = tested on: U87 brain tumors; assay: In vivo and ex vivo NIRF imaging of intracranial U87 tumors; design: species or system mice; settings: 24 hr after intravenous administration, 15 nmol/mouse
# [9] = tested on: A549 cells; assay: Fluorescence microscopy, probe uptake in A549 cells; format: cell-based, human; settings: 10 μM, 37°C, 5 min
# Summary of the method: (§1)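 Cells were kept in DMEM/F-12 with 10% FBS at 37°C, 5% CO₂, seeded on cover slips and incubated overnight. Cy5.5-labelled test compound (10 μM) was added for 5 min at 37°C. Cells were washed twice with PBS, then fixed and nuclear-stained with 1 μM Sytox Green in 95% ethanol for 15 min. Fluorescence microscopy was at ×60.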
# [10] = tested on: PC-3 cells; assay: Fluorescence microscopy, probe uptake in PC-3 cells; format: cell-based, human; settings: 10 μM, 37°C, 5 min
# Summary of the method: as §1
molecule,measurement,setting,value
"CC(C)C[C@@H]1NC(=O)[C@H]([C@@H](C)O)NC(=O)[C@H](Cc2ccccc2)NC(=O)CNC(=O)[C@H](Cc2c[nH]c3ccccc23)NC(=O)[C@H](Cc2c[nH]cn2)NC(=O)[C@H]([C@@H](C)O)NC(=O)[C@H]([C@@H](C)O)NC(=O)[C@@H](N)CSSC[C@@H](C(N)=O)NC1=O [C1, c(CTTHWGFTLC)NH2, reference compound] (H-CTTHWGFTLC-NH2; disulfide 1-10)",IC50,[1],30.3 µM
same,stability of intact peptide,[2],completely degraded
"CC(C)C[C@@H]1NC(=O)[C@H]([C@@H](C)O)NC(=O)[C@H](Cc2ccccc2)NC(=O)CNC(=O)[C@H](Cc2c[nH]c3ccccc23)NC(=O)[C@H](Cc2c[nH]cn2)NC(=O)[C@H]([C@@H](C)O)NC(=O)[C@H]([C@@H](C)O)NC(=O)[C@H](C)NC(=O)CCNC1=O [C3, c(ATTHWGFTL-β-Ala)] (cyclo(ATTHWGFTL[βAla]))",IC50,[1],83.9 µM
"C[C@H]1c2cccc(O)c2C(=O)C2=C(O)[C@]3(O)C(=O)C(C(N)=O)=C(O)[C@@H](N(C)C)[C@@H]3[C@@H](O)[C@@H]21 [doxycycline, reference compound]",blocking of in vivo uptake of Cy5.5-C6 in PC-3 tumors,[3]; co-injection with doxycycline (data not shown),could not be blocked
same,blocking of gelatinase activity in zymography,[4],could be blocked
same,blocking of Cy5.5-C6 binding to U87 cells,[5]; doxycycline 25 and 100 μM followed by Cy5.5-C6 10 μM,partially blocked
Cy5.5 [reference compound],uptake/binding in U87 cells,[5],did not bind to the cells
same,cell uptake and distribution at 37°C,[6],minimal uptake
Cy5.5-c(CTTHWGFTLC)NH2 ({Cy5.5}-CTTHWGFTLC-NH2; disulfide 1-10) [Cy5.5-C1],inhibition of β-casein degradation by MMP-2,[7],inhibited the degradation of β-casein in a dose-dependent manner
same,tumor uptake in intratibial PC-3 tumors,[3],tumor targeting could not be detected
same,uptake/binding in U87 cells,[5],to a less degree
Cy5.5-c(KAHWGFTLD)NH2 ({Cy5.5}-KAHWGFTLD-NH2; lactam 1-9) [Cy5.5-C6],localization to orthotopic U87 gliomas,[8],readily visible
same,inhibition of β-casein degradation by MMP-2,[7],inhibited the degradation of β-casein in a dose-dependent manner
same,tumor uptake in intratibial PC-3 tumors,[3],clearly visualized
same,binding to A549 cells (minimal MMP-2 activity),[9],did not bind
same,uptake in PC-3 cells,[10],taken up
same,uptake/binding in U87 cells,[5],rapidly taken up
same,cell uptake at 4°C,[6]; 4°C,substantially reduced
same,cell uptake and distribution at 37°C,[6],distributed to cell cytosol and nuclei
"Cy5.5-c(KHGLTWFAD)NH2 ({Cy5.5}-KHGLTWFAD-NH2; also: cyclic, ring type and sites not given here) [Cy5.5-C7]",tumor uptake in intratibial PC-3 tumors,[3],not taken up by the tumors
